# Sampled rows, rich in hits. Any-hit rate of the full collection: about 2.4%.
# bCat nuc transl: alters nuclear translocation of beta-catenin in HeLa cells; hit rate 0.3% among 190,000; nuclear translocation activity, % at 5 µM; immunofluorescence imaging;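 active means nuclear translocation activity above 50% at 5 µM, with a well cell count of 50 or more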;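 further: per-cell ratio of nuclear to cytoplasmic median beta-catenin stain intensity; plate controls were DMSO negative control for no effect and GSK-3 inhibitor IX positive control for full effect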
#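 Technique: fluorescence imaging of beta-catenin antibody stain plus DAPI / Material: human HeLa cell line / Incubation: compound treatment 24 h, 37°C, 5% CO2 / Read-out basis: % activation of per-cell nuclear versus cytoplasmic median beta-catenin signal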
# STAT3 inh: inhibitors of IL-6 induced STAT3 signaling; U3A cells, IL-6 STAT3-luciferase reporter, luminescence; host cell line lacks STAT1; inhibition, % at 5.5 µM; hit rate 0.89% among 190,000; AID 862;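 active means inhibition above the mean inhibition across all screened compounds plus 3 SD, cut at about 44% in these data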;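 further: 0% = DMSO only wells and 100% = 100 µM nifuroxazide control wells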
# STAT1 inh: reduces IFN-gamma driven STAT1 reporter signal; NIH 3T3 STAT1-luciferase reporter, luminescence; inhibition, % at 5.5 µM; hit rate 0.35% among 200,000;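 active means inhibition above a set limit, the mean inhibition across all tested compounds plus 3 SD, cut at about 34% in these data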;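 further: 0% = IFN-gamma with DMSO and 100% = IFN-gamma with 300 µM nifuroxazide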
# MT stabilize HCS: stabilizes microtubules in HeLa cells; HeLa tubulin immunostaining HCS, 24 h; share of cells brighter than vehicle mean+2SD; % tubulin-high responders, % at 10 µM; hit rate 0.83% among 200,000;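 active means plate Z-score above 3 for both tubulin-high and condensed-nucleus cell shares, with cell loss under 80%, at 10 µM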;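 further: anti alpha tubulin signal scored within the nucleus-defined area of each cell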
# STAT3 act: activators of IL-6 induced STAT3 signaling; hit rate 0.91% among 190,000; activation (% of control), % at 5.6 µM; U3A cells, IL-6 STAT3-luciferase reporter, luminescence; 100% = signal with IL-6 EC80 alone;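 active means activation above the screen-wide mean of compound activation plus 3 SD, cut at about 130% in these data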;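 further: 0% = background luminescence of wells with medium and substrate only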
#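 Material: human U3A cells carrying STAT3-luciferase construct. Measured by: reporter luminescence signal. Timing: compound 1 h, then IL-6 6 h at 37 °C.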
# Numbers without * were called inactive; nt = no result given.
SMILES,bCat nuc transl,STAT3 inh,STAT1 inh,MT stabilize HCS,STAT3 act
O=C1N(CN2CCN(c3cccc(Cl)c3)CC2)c2ccccc2C12OCCCO2,-1.7,20.5,18.3,2.5,87.6
COC(=O)CSC1=C(C#N)C(c2ccsc2)CC(=O)N1 (stereo unspecified),-0.1,3.9,-3.0,44.8*,99.9
CCc1nnc(NC(=O)CSc2nc(C)c3c(c2C#N)CCCC3)s1,4.4,29.5,0.5,26.2*,81.0
Cc1ccc(Nc2cc(=O)oc3ccccc23)c(C)c1,0.9,6.5,5.0,26.8*,99.9
Cc1ccc2nc(-c3ccc(SCC(=O)N4CCc5ccccc54)nc3)[nH]c2c1,-0.3,-43.0,-34.9,6.3,143.0*
COc1cccc(N/C(SC)=C(/C#N)C(N)=O)c1,-1.4,-6.0,-8.2,21.7*,108.8
c1ccc2c(c1)nnn1c3ccccc3nc21,-2.9,48.3*,-51.1,5.4,60.5
COCCCN=C1NN=C(c2cc(C)n(Cc3ccco3)c2C)CS1,nt,2.6,-26.1,14.4*,98.0
O=C(N/N=C/c1cccc(Oc2ccccc2)c1)c1ccccc1Br,4.2,10.6,-1.9,26.6*,97.5
CCOc1ccc(NC(=O)Nc2cccc(C(=O)O)c2)cc1,-2.4,110.0*,96.2*,2.2,10.4
O=C(COc1ccccc1-c1ccccc1)N/N=C/c1ccc2ccccc2c1,131.0*,-22.7,-1.9,4.9,117.4
Cc1oc(-c2cc3c(cc2Cl)OCO3)nc1CN1CCCC1c1ccc(F)cc1 (stereo unspecified),-0.5,-1.9,6.8,3.0,103.7
O=C(Nc1cnc2ccccc2c1)c1cccc(-n2cnnn2)c1,-1.5,-34.5,-38.3,1.6,138.1*
CCOCCCNC(=O)/C(C#N)=C/c1cc(Br)c(O)c(Br)c1,50.2*,nt,nt,nt,nt
CN(C)c1cc(-c2ccccc2)nc(N)n1,nt,nt,nt,12.8*,nt
CO/N=C(\c1nonc1N)N1CCN(c2ccc(Cl)cc2[N+](=O)[O-])CC1,nt,10.5,6.2,2.6,92.9
CCC1CCCCN1CCCNC(=O)c1cc2c(=O)[nH]c3ccccc3c2n1C (stereo unspecified),-1.3,6.4,-2.6,1.4,99.7
COc1ccc(S(=O)(=O)Nc2ccccn2)cc1OC,0.6,1.1,6.2,2.4,98.7
O=C(/C=C/c1ccco1)NC(=S)Nc1ccc(N2CCCC2)cc1,-4.3,0.5,-6.0,13.1*,101.8
CCOC(=O)c1ccccc1NS(=O)(=O)c1ccccc1,-1.2,6.7,-0.3,2.6,96.9
Oc1ccc(Br)cc1-c1cc(-c2ccc(Cl)cc2)n[nH]1,6.6,-32.7,1.8,2.1,132.2
O=C1CC(c2cc(F)ccc2F)c2cc3c(cc2N1)CCC3 (stereo unspecified),-1.0,14.9,23.8,14.4*,90.8
Cc1ccc(C(=O)O)cc1NC(=S)NC(=O)c1ccc([N+](=O)[O-])c(C)c1,-0.3,12.3,-0.4,4.6,93.5
O=C(c1c[nH]c(C(=O)N2CCN(c3ccccc3F)CC2)c1)c1cccc(Cl)c1Cl,-0.5,6.6,1.9,23.1*,99.8
CCSC1=C(C#N)C2(CCCCC2)C(C#N)=C(N)N1,0.2,12.2,6.7,3.8,93.3
SMILES,bCat nuc transl,STAT3 inh,STAT1 inh,MT stabilize HCS,STAT3 act
CNC(=O)CC1C(=O)N(C)C(=S)N1NC(=O)c1ccc(Cl)cc1 (stereo unspecified),-3.7,-6.6,-4.6,2.9,106.7
O=[N+]([O-])c1c(Nc2ccc(O)cc2)cc(N2CCOCC2)c2nonc12,-0.5,-11.3,-8.1,2.1,111.4
CCOC(=O)C(C(=O)Nc1cccc(C)n1)C1CCCCC1 (stereo unspecified),-1.1,-1.5,-4.9,4.5,104.1
CCOC(=O)c1c(CN2CCN(c3ccccc3)CC2)oc2ccc(O)cc12,3.0,-1.8,-2.1,12.6*,101.6
Cc1ccc(/C=N/NC(=O)NC23CC4CC(CC(C4)C2)C3)o1,-1.3,nt,nt,nt,nt
Cn1c2ccccc2c2cc(C(=O)NNC(=O)CCl)sc21,3.9,-25.2,-36.9,5.6,136.7*
O=C(O)Cn1cc(/C=C2\SC(=O)N(c3ccccc3)C2=O)c2ccccc21,0.3,11.8,-11.0,1.1,96.9
CC(C)CCNC(=O)c1cccc(S(=O)(=O)N2CCc3ccccc32)c1,-4.0,4.5,-0.6,4.0,99.1
Cc1cc(Cn2ccnc2)c(C)cc1Cn1ccnc1,-0.9,-12.9,4.5,42.9*,110.8
CC1(C)CC(=O)C2=C(C1)NC(=O)CC2c1cc(F)ccc1F (stereo unspecified),-0.1,1.4,4.2,1.2,102.0
CO/N=C\CC(=O)Nc1ccc(Cl)c(Cl)c1,49.2,19.4,-4.0,25.6*,88.4
CCOc1ccccc1C1CC(=O)Nc2cc3c(cc21)OCO3 (stereo unspecified),1.6,9.0,4.1,29.3*,93.9
COc1ccc(-n2cc(C#N)c(=O)n(Cc3ccc(F)cc3)c2=O)cc1,31.4,0.5,-7.7,23.5*,100.9
COc1cc(C(=O)Nc2nc3ccccc3[nH]2)cc(OC)c1OC,-0.3,29.7,2.7,2.6,77.2
Cc1ccc2[nH]c3c(c2c1)CN(C(=O)CN1c2ccc(F)cc2CCC1C)CC3 (stereo unspecified),30.3,11.2,2.6,37.8*,94.0
O=C(Nc1ccc([N+](=O)[O-])cc1)C1C(c2ccccc2)=C1c1ccccc1,-0.4,-26.3,-6.4,1.6,133.3*
O=[n+]1c2c(n([O-])c3c1CCC3)CCCC2,-1.9,-35.6,-0.8,4.0,135.7*
CCCC1=[N+](CC(=O)c2ccc(Br)cc2)CCn2cccc21,9.1,nt,nt,nt,nt
COc1ccc(C)cc1NC(=O)c1cc2ccccc2o1,4.7,-28.0,-15.9,4.7,130.8
CN(c1cccc(NC(=O)c2ccc(Cl)c(S(=O)(=O)Nc3ccccc3)c2)c1)S(C)(=O)=O,-1.7,20.3,45.1*,2.3,89.2
CCOC(=O)Cc1csc(NC(=O)c2ccc(Cl)nc2)n1,1.3,22.4,-2.1,36.8*,83.9
Cc1ccc2nc(SCC(=O)Nc3ccccc3N3CCOCC3)c(C#N)cc2c1,-5.8,7.0,0.0,46.3*,95.1
CC(=O)c1ccc(NC(=O)c2cnn3ccccc23)cc1,-6.5,82.9*,85.5*,4.6,35.6
Cc1ccc(NC(=O)N2CCCc3ccccc32)cc1,1.2,13.1,-8.1,3.5,91.6
Cc1cc(=O)nc2c3ccccc3n(CC(=O)Nc3ccccc3Br)n12,-0.1,nt,nt,nt,nt
Cc1cc(=O)oc2cc(OCC3CC(c4ccccc4)=NO3)ccc12 (stereo unspecified),-8.0,21.1,-9.5,31.6,83.2
COc1ccc2c(c1)c(=O)c(C(=O)c1ccccc1)cn2Cc1ccccc1,-0.7,3.3,2.3,17.1*,97.1
Cc1onc(-c2c(F)cccc2Cl)c1C(=O)N1CCOC12CCCCC2,-0.6,-1.2,-0.8,5.6,104.3
COc1ccc2cc(CN(CC3CCCO3)C(=S)Nc3ccccc3)c(=O)[nH]c2c1 (stereo unspecified),43.1,0.7,-6.9,27.3*,101.4

# Assay outcomes: PubChem BioAssay, several laboratories
